Results of several laboratories.
Each line is one published result; the experiments were not run side by side.
Target: Mitogen-activated protein kinase kinase kinase 2 (MAP3K2, Homo sapiens, UniProt Q9Y2U5)
Residues used in one study (Q9Y2U5 1-619): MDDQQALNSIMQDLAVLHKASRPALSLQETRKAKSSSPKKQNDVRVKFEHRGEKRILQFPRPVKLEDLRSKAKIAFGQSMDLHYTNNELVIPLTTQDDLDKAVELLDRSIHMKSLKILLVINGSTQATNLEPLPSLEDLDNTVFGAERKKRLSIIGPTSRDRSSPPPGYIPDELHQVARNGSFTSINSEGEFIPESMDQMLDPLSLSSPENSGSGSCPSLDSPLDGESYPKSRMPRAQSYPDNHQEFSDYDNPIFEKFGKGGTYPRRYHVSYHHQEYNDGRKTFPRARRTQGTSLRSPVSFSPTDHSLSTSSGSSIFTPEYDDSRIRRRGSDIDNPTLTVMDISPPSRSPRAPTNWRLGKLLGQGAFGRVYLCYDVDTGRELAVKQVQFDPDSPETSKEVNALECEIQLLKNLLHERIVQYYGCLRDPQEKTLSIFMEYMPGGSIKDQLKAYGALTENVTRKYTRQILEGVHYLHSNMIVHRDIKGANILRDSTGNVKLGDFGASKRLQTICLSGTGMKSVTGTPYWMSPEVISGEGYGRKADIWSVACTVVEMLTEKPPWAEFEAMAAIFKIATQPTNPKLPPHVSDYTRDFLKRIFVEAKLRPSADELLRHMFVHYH

`O=C1NC(=O)c2cc(Nc3ccc(F)cc3)c(Nc3ccc(F)cc3)cc21` gave a remaining signal of 94.8% (cell-free assay; 0.5 µM).
`CC(C)(O)[C@H]1CC[C@H](Nc2ccc3ncc(-c4cccc(C(F)(F)F)c4)n3n2)CC1` has a remaining activity of 95.8% (enzyme activity, inhibitor; 1 µM).
`N#CCCc1ccc2c(c1)-c1[nH]c3ccc([N+](=O)[O-])cc3c1CC(=O)N2` gave a remaining signal of 61.5% (cell-free assay; 0.5 µM).
The remaining binding of `Cc1cc(C)c(-n2ccn3nc(-c4cccnc4)cc23)cc1NC(=O)c1cc(C#N)cc(S(F)(F)(F)(F)F)c1` is reported as 86.4% (cell-free assay, competition with immobilised ligand; 0.1 µM).
The remaining activity of `Cc1sc(C(=O)NC2COC2)cc1-n1cc(NC(=O)Nc2c(F)cccc2Cl)cn1` is reported as 88.1% (enzyme activity, inhibitor; 10 µM).
With `Cc1c(C(=O)O)cc(-c2ccc(C3CCNCC3)cc2)c2ccc(-c3ccc(C(F)(F)F)cc3)cc12` the remaining binding was 100% (binding, competition with immobilised ligand; 1 µM).
`O=C(Nc1cnn(-c2csc(C(=O)NC3COC3)c2)c1)Nc1c(F)cccc1Cl` has a remaining activity of 80.1% (enzyme activity, inhibitor; 5 µM).
With `Cc1ccc(C(=O)NCc2ccsc2)cc1C#Cc1cn(C(C)C)c2ncnc(N)c12` the activity vs control was 61% (enzyme activity, inhibitor; 1 µM).
The remaining binding of `O=c1nc(-c2ccccn2)sc2ccccc12` is reported as 92% (binding, competition with immobilised ligand; 1 µM).
With `CCN1CCN(Cc2ccc(NC(=O)c3ccc(C)c(/C=C/c4cnc5[nH]ccc5c4OC)c3)cc2C(F)(F)F)CC1` the inhibition was -0.738% (target engagement in cells, inhibitor, chemoproteomics; A-375; 0.5 µM).
`CN1CC(Oc2cnc(C#N)cc2-c2ccn3nc(NC(=O)C4CC4)cc3c2)C1` has an inhibition of 0% (enzyme activity, inhibitor; 1 µM).
With `Nc1ncnc2occ(-c3ccc(NC(=O)Nc4cc(C(F)(F)F)ccc4F)cc3)c12` the remaining signal was 1.4% (cell-free assay, inhibitor; 20 µM).
The remaining binding of `CN([C@@H]1CCc2c(CC(=O)O)c3ccccc3n2C1)S(=O)(=O)c1ccc(F)cc1` is reported as 100% (cell-free assay, competition with immobilised ligand; 1 µM).
The remaining activity of `CC(C)(C)c1nc(-c2cccc(NS(=O)(=O)c3c(F)cccc3F)c2F)c(-c2ccnc(N)n2)s1` is reported as 57% (enzyme activity, inhibitor, radiometric; 1 µM).
